{"source": "ChEMBL document CHEMBL4354843", "about": "“Structure-Based Design of a Potent and Selective Covalent Inhibitor for SRC Kinase That Targets a P-Loop Cysteine” (J Med Chem, 2020)", "key": {"[1]": {"tested_on": "Epidermal growth factor receptor (Homo sapiens), P00533 [UNDEFINED MUTATION]", "assay": "Binding affinity to human partial length EGFR E746-A750del mutant expressed in bacterial expression system assessed as residual binding level at 1 uM by Kinomescan method relative to control", "outline": "(§1)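 KinomeScan active site-directed competition binding panel (468 kinases), compound tested at 1 μM. Result expressed as remaining kinase signal versus DMSO control (percent of control).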"}, "[2]": {"biological_target": "SRSF protein kinase 1 (Homo sapiens) (UniProt Q96SB4)", "assay": "Binding affinity to wild-type human full length SRPK1 (M1 to S655 residues) expressed in bacterial expression system assessed as residual binding level at 1 uM by Kinomescan method relative to control", "outline": "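Active site-directed binding assay (KinomeScan) run across a 468-kinase panel, with the test compound at 1 μM. The read-out is the remaining kinase signal in the presence of compound, expressed as a percentage of the DMSO control. Scores above 35% were taken as weak binding and were not reported.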"}, "[3]": {"biological_target": "Protein kinase C theta type (Homo sapiens) (UniProt Q04759)", "sequence (Q04759 whole entry, looked up, the tested form may be a part)": "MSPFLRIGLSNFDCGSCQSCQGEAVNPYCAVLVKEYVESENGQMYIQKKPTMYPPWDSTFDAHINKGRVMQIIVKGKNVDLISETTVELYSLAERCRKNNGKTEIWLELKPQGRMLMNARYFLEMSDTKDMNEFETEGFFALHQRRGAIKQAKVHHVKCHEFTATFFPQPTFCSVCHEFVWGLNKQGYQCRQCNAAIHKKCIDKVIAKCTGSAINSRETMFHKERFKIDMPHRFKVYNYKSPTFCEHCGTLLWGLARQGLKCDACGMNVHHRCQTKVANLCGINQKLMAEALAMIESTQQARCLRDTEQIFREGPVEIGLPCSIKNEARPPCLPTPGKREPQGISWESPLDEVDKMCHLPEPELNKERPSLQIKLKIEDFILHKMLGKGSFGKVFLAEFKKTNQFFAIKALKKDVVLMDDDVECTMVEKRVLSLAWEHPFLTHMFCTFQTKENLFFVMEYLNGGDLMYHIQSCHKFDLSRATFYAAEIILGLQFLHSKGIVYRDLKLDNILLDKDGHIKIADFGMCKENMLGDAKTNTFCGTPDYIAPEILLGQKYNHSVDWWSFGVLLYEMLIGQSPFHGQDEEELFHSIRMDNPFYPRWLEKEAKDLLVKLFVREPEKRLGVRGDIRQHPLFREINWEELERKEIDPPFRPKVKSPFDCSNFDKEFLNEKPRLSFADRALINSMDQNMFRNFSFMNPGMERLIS", "assay": "Binding affinity to wild-type human partial length PRKCQ (L350 to S706 residues) expressed in bacterial expression system assessed as residual binding level at 1 uM by Kinomescan method relative to control", "outline": "(§2)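 Active-site-directed competition binding panel of 468 kinases (KinomeScan), compound at 1 μM. The read-out is kinase remaining bound, given as a percentage of the DMSO control. […]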"}, "[4]": {"biological_target": "Tyrosine-protein kinase Fgr (Homo sapiens) (UniProt P09769)", "assay": "Binding affinity to wild-type human partial length FGR (L233 to T529 residues) expressed in bacterial expression system assessed as residual binding level at 1 uM by Kinomescan method relative to control", "outline": "as §2"}, "[5]": {"biological_target": "Citron Rho-interacting kinase (Homo sapiens) (UniProt O14578)", "sequence (O14578 whole entry, the tested form may be a part)": "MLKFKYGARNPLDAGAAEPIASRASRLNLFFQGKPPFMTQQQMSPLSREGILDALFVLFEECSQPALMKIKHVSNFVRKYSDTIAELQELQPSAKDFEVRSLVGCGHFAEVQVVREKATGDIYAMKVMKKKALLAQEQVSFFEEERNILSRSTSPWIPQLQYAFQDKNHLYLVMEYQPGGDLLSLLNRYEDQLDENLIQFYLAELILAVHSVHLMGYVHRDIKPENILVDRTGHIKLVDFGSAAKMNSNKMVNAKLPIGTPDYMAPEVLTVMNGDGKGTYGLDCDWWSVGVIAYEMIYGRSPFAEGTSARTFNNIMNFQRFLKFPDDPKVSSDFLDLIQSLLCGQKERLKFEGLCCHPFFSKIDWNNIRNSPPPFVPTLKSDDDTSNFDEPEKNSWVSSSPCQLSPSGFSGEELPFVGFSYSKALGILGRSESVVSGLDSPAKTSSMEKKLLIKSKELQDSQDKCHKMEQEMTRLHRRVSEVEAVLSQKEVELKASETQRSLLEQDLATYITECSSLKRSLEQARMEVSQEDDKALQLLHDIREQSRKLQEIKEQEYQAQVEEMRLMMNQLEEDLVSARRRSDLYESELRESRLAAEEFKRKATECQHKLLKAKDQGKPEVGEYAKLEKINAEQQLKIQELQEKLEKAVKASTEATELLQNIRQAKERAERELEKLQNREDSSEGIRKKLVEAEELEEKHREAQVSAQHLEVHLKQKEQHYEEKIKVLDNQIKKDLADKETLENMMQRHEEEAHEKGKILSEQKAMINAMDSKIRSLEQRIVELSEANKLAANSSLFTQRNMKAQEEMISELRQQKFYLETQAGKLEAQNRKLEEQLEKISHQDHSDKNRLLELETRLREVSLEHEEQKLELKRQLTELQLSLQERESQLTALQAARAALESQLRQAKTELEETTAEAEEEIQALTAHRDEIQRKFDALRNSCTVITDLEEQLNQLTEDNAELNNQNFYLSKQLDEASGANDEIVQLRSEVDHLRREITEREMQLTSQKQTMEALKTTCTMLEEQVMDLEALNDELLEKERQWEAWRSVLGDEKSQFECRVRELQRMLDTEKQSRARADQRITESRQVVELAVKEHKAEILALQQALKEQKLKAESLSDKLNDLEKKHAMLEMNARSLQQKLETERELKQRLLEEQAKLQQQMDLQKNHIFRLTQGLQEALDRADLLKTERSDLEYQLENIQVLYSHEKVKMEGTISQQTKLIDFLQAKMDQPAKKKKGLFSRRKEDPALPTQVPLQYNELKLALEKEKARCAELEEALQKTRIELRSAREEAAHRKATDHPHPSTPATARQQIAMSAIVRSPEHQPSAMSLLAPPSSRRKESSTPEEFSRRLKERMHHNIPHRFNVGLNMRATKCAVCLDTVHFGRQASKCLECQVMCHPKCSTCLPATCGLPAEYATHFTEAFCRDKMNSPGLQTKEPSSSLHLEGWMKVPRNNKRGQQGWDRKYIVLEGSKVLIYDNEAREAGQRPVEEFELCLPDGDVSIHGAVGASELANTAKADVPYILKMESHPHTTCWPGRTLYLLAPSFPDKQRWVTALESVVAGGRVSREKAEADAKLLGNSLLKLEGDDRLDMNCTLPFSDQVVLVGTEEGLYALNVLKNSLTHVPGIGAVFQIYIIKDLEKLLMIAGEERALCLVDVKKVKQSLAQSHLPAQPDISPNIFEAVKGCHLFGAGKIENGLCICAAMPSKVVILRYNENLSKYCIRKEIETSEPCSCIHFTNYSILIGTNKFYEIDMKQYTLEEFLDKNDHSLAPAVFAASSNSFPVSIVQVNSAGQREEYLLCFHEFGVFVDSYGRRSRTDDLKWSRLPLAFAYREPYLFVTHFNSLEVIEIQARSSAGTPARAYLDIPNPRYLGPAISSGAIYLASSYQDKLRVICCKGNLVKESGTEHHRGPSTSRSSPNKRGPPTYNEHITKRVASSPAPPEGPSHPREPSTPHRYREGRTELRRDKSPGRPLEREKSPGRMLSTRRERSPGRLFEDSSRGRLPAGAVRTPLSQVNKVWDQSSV", "assay": "Binding affinity to wild-type human partial length CIT (M68 to E432 residues) expressed in bacterial expression system assessed as residual binding level at 1 uM by Kinomescan method relative to control"}, "[6]": {"biological_target": "Serine/threonine-protein kinase TAO3 (Homo sapiens) (UniProt Q9H2K8)", "assay": "Binding affinity to wild-type human partial length TAOK3 (M1 to T316 residues) expressed in mammalian expression system assessed as residual binding level at 1 uM by Kinomescan method relative to control"}, "[7]": {"biological_target": "Serine/threonine-protein kinase Nek6 (Homo sapiens) (UniProt Q9HC98)", "sequence (Q9HC98 whole entry, the tested form may be a part)": "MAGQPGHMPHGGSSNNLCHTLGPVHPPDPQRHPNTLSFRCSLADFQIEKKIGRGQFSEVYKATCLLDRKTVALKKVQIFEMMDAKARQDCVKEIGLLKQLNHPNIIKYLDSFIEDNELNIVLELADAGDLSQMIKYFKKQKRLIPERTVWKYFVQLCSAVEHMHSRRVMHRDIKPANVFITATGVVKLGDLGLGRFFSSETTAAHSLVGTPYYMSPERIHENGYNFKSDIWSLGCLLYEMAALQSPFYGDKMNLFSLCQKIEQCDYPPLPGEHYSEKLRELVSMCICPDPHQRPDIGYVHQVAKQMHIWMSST", "assay": "Binding affinity to wild-type human full length NEK6 (M8 to T313 residues) expressed in bacterial expression system assessed as residual binding level at 1 uM by Kinomescan method relative to control", "outline": "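Active-site-directed competition binding panel (KinomeScan) covering 468 kinases. Test agent was screened at 1 μM. The read-out is the remaining kinase signal expressed relative to a DMSO control. Scores above 35%, taken as weak binding, were not reported.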"}, "[8]": {"biological_target": "Inhibitor of nuclear factor kappa-B kinase subunit beta (Homo sapiens) (UniProt O14920)", "assay": "Binding affinity to wild-type human full length IKK-beta (M1 to S756 residues) expressed in mammalian expression system assessed as residual binding level at 1 uM by Kinomescan method relative to control", "outline": "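Active-site-directed KinomeScan competition binding panel covering 468 kinases, compound tested at 1 μM. Each readout is the kinase signal remaining with compound, expressed as a percentage of the DMSO control. […]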"}, "[9]": {"biological_target": "Wee1-like protein kinase (Homo sapiens) (UniProt P30291)", "assay": "Binding affinity to wild-type human partial length WEE1 (M291 to K575 residues) expressed in bacterial expression system assessed as residual binding level at 1 uM by Kinomescan method relative to control"}, "[10]": {"biological_target": "Mitogen-activated protein kinase kinase kinase 5 (Homo sapiens) (UniProt Q99683)", "assay": "Binding affinity to wild-type human partial length ASK1 (E648 to S964 residues) expressed in bacterial expression system assessed as residual binding level at 1 uM by Kinomescan method relative to control"}, "[11]": {"biological_target": "Myotonin-protein kinase (Homo sapiens) (UniProt Q09013)", "sequence (Q09013 whole entry, the tested form may be a part)": "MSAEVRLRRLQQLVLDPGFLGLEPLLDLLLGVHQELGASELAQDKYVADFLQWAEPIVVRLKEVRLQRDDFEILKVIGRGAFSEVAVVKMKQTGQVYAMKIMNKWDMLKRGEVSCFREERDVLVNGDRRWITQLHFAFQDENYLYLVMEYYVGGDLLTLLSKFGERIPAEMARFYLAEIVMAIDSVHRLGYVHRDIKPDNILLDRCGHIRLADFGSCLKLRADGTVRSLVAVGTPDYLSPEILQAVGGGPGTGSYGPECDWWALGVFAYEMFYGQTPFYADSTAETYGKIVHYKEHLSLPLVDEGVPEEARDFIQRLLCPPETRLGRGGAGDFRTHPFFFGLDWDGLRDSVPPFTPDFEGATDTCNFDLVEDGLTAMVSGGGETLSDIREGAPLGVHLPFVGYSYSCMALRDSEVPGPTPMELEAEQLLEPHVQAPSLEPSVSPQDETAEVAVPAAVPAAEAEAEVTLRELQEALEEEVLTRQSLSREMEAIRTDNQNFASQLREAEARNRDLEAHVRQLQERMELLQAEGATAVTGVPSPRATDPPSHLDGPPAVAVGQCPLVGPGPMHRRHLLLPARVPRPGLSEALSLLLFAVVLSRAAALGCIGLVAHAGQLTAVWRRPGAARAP", "assay": "Binding affinity to wild-type human partial length DMPK (V47 to V415 residues) expressed in bacterial expression system assessed as residual binding level at 1 uM by Kinomescan method relative to control"}, "[12]": {"assay": "Half life in B6 mouse at 5 mg/kg, ip", "format": "ADME, organism-based", "conditions": "in vivo", "outline": "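PK in B6 mice. Single 5 mg/kg intraperitoneal dose in 5% DMSO/95% D5W. Half-life and AUC reported.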"}, "[13]": {"biological_target": "Serine/threonine-protein kinase Nek9 (Homo sapiens) (UniProt Q8TD19)", "sequence (Q8TD19 whole entry, the tested form may be a part)": "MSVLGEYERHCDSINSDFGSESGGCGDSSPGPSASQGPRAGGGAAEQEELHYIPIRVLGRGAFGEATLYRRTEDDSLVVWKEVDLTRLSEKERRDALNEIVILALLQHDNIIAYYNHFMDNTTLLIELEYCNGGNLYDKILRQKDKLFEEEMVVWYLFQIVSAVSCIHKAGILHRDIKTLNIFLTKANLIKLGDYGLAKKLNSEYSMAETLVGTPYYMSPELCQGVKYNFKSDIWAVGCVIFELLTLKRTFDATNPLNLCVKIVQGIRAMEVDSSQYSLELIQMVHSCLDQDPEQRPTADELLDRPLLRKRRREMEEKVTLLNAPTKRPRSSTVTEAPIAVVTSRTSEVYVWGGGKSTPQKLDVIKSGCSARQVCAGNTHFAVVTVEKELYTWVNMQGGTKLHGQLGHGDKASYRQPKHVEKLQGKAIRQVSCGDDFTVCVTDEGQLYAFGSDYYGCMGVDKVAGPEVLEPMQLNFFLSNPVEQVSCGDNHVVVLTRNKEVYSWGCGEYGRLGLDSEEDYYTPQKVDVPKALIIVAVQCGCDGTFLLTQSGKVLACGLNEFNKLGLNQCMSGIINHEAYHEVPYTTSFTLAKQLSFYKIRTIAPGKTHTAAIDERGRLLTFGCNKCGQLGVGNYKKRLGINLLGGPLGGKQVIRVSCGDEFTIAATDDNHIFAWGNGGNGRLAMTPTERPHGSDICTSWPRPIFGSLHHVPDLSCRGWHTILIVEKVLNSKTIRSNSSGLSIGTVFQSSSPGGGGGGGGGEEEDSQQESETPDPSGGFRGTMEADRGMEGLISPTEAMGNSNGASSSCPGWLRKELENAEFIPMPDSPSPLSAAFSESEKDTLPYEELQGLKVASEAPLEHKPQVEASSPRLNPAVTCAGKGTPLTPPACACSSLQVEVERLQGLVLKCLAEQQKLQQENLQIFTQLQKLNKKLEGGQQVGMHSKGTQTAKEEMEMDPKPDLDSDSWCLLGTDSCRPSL", "assay": "Binding affinity to wild-type human partial length NEK9 (P32 to R328 residues) expressed in bacterial expression system assessed as residual binding level at 1 uM by Kinomescan method relative to control"}, "[14]": {"biological_target": "Ephrin type-A receptor 2 (Homo sapiens) (UniProt P29317)", "assay": "Binding affinity to wild-type human partial length EPHA2 (T593 to V891 residues) expressed in bacterial expression system assessed as residual binding level at 1 uM by Kinomescan method relative to control"}, "[15]": {"biological_target": "Aurora kinase B (Homo sapiens) (UniProt Q96GD4)", "sequence (Q96GD4 whole entry, the tested form may be a part)": "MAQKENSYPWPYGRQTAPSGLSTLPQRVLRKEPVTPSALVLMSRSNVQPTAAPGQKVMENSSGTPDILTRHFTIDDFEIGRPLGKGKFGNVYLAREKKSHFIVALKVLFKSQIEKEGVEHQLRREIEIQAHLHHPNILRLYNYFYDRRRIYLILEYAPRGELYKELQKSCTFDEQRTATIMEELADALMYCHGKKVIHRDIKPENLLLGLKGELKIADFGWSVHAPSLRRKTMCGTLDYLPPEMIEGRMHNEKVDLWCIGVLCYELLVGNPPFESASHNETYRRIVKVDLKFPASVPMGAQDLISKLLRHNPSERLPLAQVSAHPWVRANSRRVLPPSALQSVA", "assay": "Binding affinity to wild-type human partial length AURKB (D25 to A303 residues) expressed in mammalian expression system assessed as residual binding level at 1 uM by Kinomescan method relative to control", "outline": "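KinomeScan, an active site-directed competition binding panel of 468 kinases. The test compound was at 1 μM. The readout is remaining kinase binding as a percentage of the DMSO control. Scores above 35% were treated as weak binding and not listed.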"}, "[16]": {"biological_target": "Interleukin-1 receptor-associated kinase 1 (Homo sapiens) (UniProt P51617)", "assay": "Binding affinity to wild-type human partial length IRAK1 (R194 to S712 residues) expressed in mammalian expression system assessed as residual binding level at 1 uM by Kinomescan method relative to control"}, "[17]": {"tested_on": "Phosphatidylinositol 4,5-bisphosphate 3-kinase catalytic subunit alpha isoform (Homo sapiens), P42336 [Q546K]", "assay": "Binding affinity to human partial length PIK3CA Q546K mutant (R108 to N1068 residues) expressed in mammalian expression system assessed as residual binding level at 1 uM by Kinomescan method relative to control", "outline": "as §1"}, "[18]": {"biological_target": "Bone morphogenetic protein receptor type-2 (Homo sapiens) (UniProt Q13873)", "assay": "Binding affinity to wild-type human partial length BMPR2 (R179 to Q526 residues) expressed in mammalian expression system assessed as residual binding level at 1 uM by Kinomescan method relative to control"}, "[19]": {"biological_target": "Protein-tyrosine kinase 6 (Homo sapiens) (UniProt Q13882)", "assay": "Binding affinity to wild-type human partial length BRK (L166 to T451 residues) expressed in bacterial expression system assessed as residual binding level at 1 uM by Kinomescan method relative to control"}, "[20]": {"biological_target": "Serine/threonine-protein kinase TAO1 (Homo sapiens) (UniProt Q7L7X3)", "assay": "Binding affinity to wild-type human partial length TAOK1 (M1 to A320 residues) expressed in mammalian expression system assessed as residual binding level at 1 uM by Kinomescan method relative to control"}}}
{"smiles": "C=CC(=O)Nc1ccccc1Nc1nc(Nc2ccc(N3CCN(C)CC3)cc2)ncc1C(=O)Nc1c(C)cccc1Cl", "values": [{"measurement": "Activity", "setting": "[1]", "value": 67, "unit": "%"}, {"measurement": "Activity", "setting": "[2]", "value": 100, "unit": "%"}, {"measurement": "Activity", "setting": "[3]", "value": 86, "unit": "%"}, {"measurement": "Activity", "setting": "[4]", "value": 30, "unit": "%"}, {"measurement": "Activity", "setting": "[5]", "value": 100, "unit": "%"}, {"measurement": "Activity", "setting": "[6]", "value": 100, "unit": "%"}, {"measurement": "Activity", "setting": "[7]", "value": 100, "unit": "%"}, {"measurement": "Activity", "setting": "[8]", "value": 100, "unit": "%"}, {"measurement": "Activity", "setting": "[9]", "value": 100, "unit": "%"}, {"measurement": "Activity", "setting": "[10]", "value": 100, "unit": "%"}, {"measurement": "Activity", "setting": "[11]", "value": 100, "unit": "%"}, {"measurement": "half-life", "setting": "[12]", "value": 1.29, "unit": "h"}, {"measurement": "Activity", "setting": "[13]", "value": 100, "unit": "%"}, {"measurement": "Activity", "setting": "[14]", "value": 100, "unit": "%"}, {"measurement": "Activity", "setting": "[15]", "value": 79, "unit": "%"}, {"measurement": "Activity", "setting": "[16]", "value": 100, "unit": "%"}, {"measurement": "Activity", "setting": "[17]", "value": 100, "unit": "%"}, {"measurement": "Activity", "setting": "[18]", "value": 100, "unit": "%"}, {"measurement": "Activity", "setting": "[19]", "value": 100, "unit": "%"}, {"measurement": "Activity", "setting": "[20]", "value": 100, "unit": "%"}]}
